# Target: T1, Estrogen receptor (Homo sapiens) (UniProt P03372)
# T1 sequence (whole entry): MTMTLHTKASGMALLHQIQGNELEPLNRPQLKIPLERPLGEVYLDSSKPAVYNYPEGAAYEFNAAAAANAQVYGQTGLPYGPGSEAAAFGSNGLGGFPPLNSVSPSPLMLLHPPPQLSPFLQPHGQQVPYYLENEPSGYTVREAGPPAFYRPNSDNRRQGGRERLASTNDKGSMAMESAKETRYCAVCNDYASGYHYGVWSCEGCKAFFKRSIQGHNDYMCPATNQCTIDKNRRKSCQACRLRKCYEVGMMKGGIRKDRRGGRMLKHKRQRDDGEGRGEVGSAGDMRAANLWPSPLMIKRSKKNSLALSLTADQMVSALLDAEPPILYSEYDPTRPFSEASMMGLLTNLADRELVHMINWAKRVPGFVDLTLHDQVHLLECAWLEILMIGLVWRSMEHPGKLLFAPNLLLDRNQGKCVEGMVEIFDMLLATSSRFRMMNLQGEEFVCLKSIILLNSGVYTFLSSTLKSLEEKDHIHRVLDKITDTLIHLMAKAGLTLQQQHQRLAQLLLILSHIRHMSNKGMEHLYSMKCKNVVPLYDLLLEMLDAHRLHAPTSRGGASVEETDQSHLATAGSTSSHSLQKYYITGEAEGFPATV
# Test: Activation of human estrogen receptor alpha expressed in HEK293 cells at 10 uM by beta-galactosidase reporter gene assay relative to 3,17 beta-estradiol
# Assay type: cell-based
# In short: (§1)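 HEK293 cells seeded a day ahead in phenol-free DMEM with 5% delipidated FBS. Calcium phosphate transfection for 4 h with 5 ng ERα or ERβ expression vector, 75 ng pERE2TATA-LUC reporter and 20 ng pCMVβ control. Test compound at 10 µM (vehicle 0.1% v/v) for 24 h. Luciferase normalized to β-galactosidase. Activity = 100% × (test − vehicle)/(10 nM E2 − vehicle). Mean of ≥3 independent transfections.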
row,Structure (SMILES),Activity
1,COC(CC(=O)c1ccccc1)Cc1ccccc1 (configuration not stated),0.3%
2,"COc1ccccc1CC(=O)CC(Cc1ccc2ccccc2c1)OC (single isomer, unassigned; 66a)",3.5%
3,O=C(CC(=O)c1ccccc1)Cc1ccccc1,5.4%
4,"COC(CC(=O)Cc1cccc2ccccc12)Cc1cccc2ccccc12 (single isomer, unassigned; 64a)",5.6%
5,"c1ccc(CCC2=NOC(Cc3ccc4ccccc4c3)C2)cc1 (single isomer, unassigned; 53a)",22.3%
6,CS(C)=C(C(=O)CCc1ccccc1)C(=O)Cc1ccccc1,0.5%
7,Oc1ccc(CCC2=NOC(Cc3ccc(F)cc3)C2)cc1 (configuration not stated),5.7%
8,"COC(CC(=O)Cc1ccc(F)cc1)Cc1cccc2ccccc12 (single isomer, unassigned; 62b)",4.5%
9,O=C(CCc1ccccc1)CC(O)CCc1ccccc1 (configuration not stated),16.2%
10,"c1ccc(CCC2CC(c3ccccc3)=NO2)cc1 (single isomer, unassigned; 10b)",1.1%
11,"O=C(CCc1ccccc1)CC(O)Cc1ccc2ccccc2c1 (single isomer, unassigned; 57b)",20.1%
12,c1ccc(CCCC2=NOC(Cc3ccccc3)C2)cc1 (configuration not stated),31.3%
13,"c1ccc(CCC2=NOC(c3ccccc3)C2)cc1 (single isomer, unassigned; 12a)",16.4%
14,COC(CC(=O)CCc1ccccc1)Cc1ccc(F)cc1 (configuration not stated),33.1%
15,"Fc1ccc(CC2CC(CCc3ccccc3)=NO2)cc1 (single isomer, unassigned)",28.9%
16,"O=C(CCCc1ccccc1)CC(O)c1ccccc1 (single isomer, unassigned; 24b)",59.3%
17,COc1ccccc1CC(CC(=O)Cc1ccc2ccccc2c1)OC (configuration not stated),0.2%
18,COc1ccc(CC(CC(=O)CCc2ccccc2)OC)cc1 (configuration not stated),28.5%

row,Structure (SMILES),Activity
1,COC(CCc1ccccc1)CC(=O)CCCc1ccccc1 (configuration not stated),3.1%
2,"c1ccc(CCC2=NOC(Cc3cccc4ccccc34)C2)cc1 (single isomer, unassigned; 52b)",17.2%
3,COC(CC(=O)CCc1ccccc1)Cc1ccc2ccccc2c1 (configuration not stated),30.4%
4,"Oc1ccccc1CCC1=NOC(Cc2ccc(F)cc2)C1 (single isomer, unassigned; 73a)",82%
5,CS(C)=C(C(=O)CCc1ccccc1)C(=O)CCc1ccccc1,1%
6,O=C(CCc1ccccc1)CC(O)Cc1ccc(F)cc1 (configuration not stated),30.1%
7,"COc1ccccc1CC(=O)CC(Cc1ccc2ccccc2c1)OC (single isomer, unassigned; 66b)",4.3%
8,"COc1ccc(CC2CC(CCc3ccccc3)=NO2)cc1 (single isomer, unassigned; 50a)",0.8%
9,O=C(Cc1ccccc1)CC(O)c1ccccc1 (configuration not stated),0.8%
10,O=C(CCc1ccccc1)CC(O)Cc1cccc2ccccc12 (configuration not stated),12.1%
11,COc1cc2ccccc2cc1CC(CC(=O)Cc1ccc2ccccc2c1)OC (configuration not stated),14.8%
12,c1ccc(CCC2CC(Cc3ccccc3)=NO2)cc1 (configuration not stated),7%
13,"Oc1ccc(CC2CC(CCc3ccccc3)=NO2)cc1 (single isomer, unassigned; 69b)",105%
14,c1ccc(CC2=NOC(c3ccccc3)C2)cc1 (configuration not stated),19.6%
15,"c1ccc(CCCC2=NOC(Cc3ccccc3)C2)cc1 (single isomer, unassigned)",28.1%
16,"Oc1ccc(CC2CC(CCc3ccccc3O)=NO2)cc1 (single isomer, unassigned; 75a)",20.4%
17,"COc1ccccc1CC(=O)CC(Cc1cccc2ccccc12)OC (single isomer, unassigned; 63b)",0.6%
18,O=C(CCc1ccccc1)CC(=O)CCc1ccccc1,0.6%

# Target: Estrogen receptor beta (Homo sapiens) (UniProt Q92731)
# Sequence (Q92731 whole entry): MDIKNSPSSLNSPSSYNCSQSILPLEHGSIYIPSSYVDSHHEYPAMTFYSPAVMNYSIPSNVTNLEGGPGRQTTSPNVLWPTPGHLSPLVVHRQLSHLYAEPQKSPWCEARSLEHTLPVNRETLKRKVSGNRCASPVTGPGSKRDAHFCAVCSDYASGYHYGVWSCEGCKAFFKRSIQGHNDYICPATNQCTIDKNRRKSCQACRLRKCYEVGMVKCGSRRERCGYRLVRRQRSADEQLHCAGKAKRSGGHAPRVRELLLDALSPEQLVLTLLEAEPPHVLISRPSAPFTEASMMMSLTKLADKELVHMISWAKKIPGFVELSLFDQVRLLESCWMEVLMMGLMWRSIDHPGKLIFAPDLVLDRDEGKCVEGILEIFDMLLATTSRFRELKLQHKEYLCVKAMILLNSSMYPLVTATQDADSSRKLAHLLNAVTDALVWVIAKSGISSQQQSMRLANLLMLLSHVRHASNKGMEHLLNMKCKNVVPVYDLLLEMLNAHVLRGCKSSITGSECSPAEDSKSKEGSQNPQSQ
# Test: Activation of human estrogen receptor beta expressed in HEK293 cells at 10 uM beta-galactosidase reporter gene assay relative to 3,17-beta-estradiol
# Assay type: cell-based
# In short: as §1
row,Structure (SMILES),Activity
1,COC(CC(=O)c1ccccc1)Cc1ccccc1 (configuration not stated),18.4%
2,"COc1ccccc1CC(=O)CC(Cc1ccc2ccccc2c1)OC (single isomer, unassigned; 66a)",-0.5%
3,O=C(CC(=O)c1ccccc1)Cc1ccccc1,9.7%
4,"COC(CC(=O)Cc1cccc2ccccc12)Cc1cccc2ccccc12 (single isomer, unassigned; 64a)",-0.5%
5,"c1ccc(CCC2=NOC(Cc3ccc4ccccc4c3)C2)cc1 (single isomer, unassigned; 53a)",8.2%
6,CS(C)=C(C(=O)CCc1ccccc1)C(=O)Cc1ccccc1,-7.1%
7,Oc1ccc(CCC2=NOC(Cc3ccc(F)cc3)C2)cc1 (configuration not stated),4.4%
8,"COC(CC(=O)Cc1ccc(F)cc1)Cc1cccc2ccccc12 (single isomer, unassigned; 62b)",-0.5%
9,O=C(CCc1ccccc1)CC(O)CCc1ccccc1 (configuration not stated),1%
10,"c1ccc(CCC2CC(c3ccccc3)=NO2)cc1 (single isomer, unassigned; 10b)",-6%
11,"O=C(CCc1ccccc1)CC(O)Cc1ccc2ccccc2c1 (single isomer, unassigned; 57b)",20.1%
12,c1ccc(CCCC2=NOC(Cc3ccccc3)C2)cc1 (configuration not stated),13.6%
13,"c1ccc(CCC2=NOC(c3ccccc3)C2)cc1 (single isomer, unassigned; 12a)",9.8%
14,COC(CC(=O)CCc1ccccc1)Cc1ccc(F)cc1 (configuration not stated),11.2%
15,"Fc1ccc(CC2CC(CCc3ccccc3)=NO2)cc1 (single isomer, unassigned)",7.4%
16,"O=C(CCCc1ccccc1)CC(O)c1ccccc1 (single isomer, unassigned; 24b)",28.2%
17,COc1ccccc1CC(CC(=O)Cc1ccc2ccccc2c1)OC (configuration not stated),0.1%
18,COc1ccc(CC(CC(=O)CCc2ccccc2)OC)cc1 (configuration not stated),4%

row,Structure (SMILES),Activity
1,COC(CCc1ccccc1)CC(=O)CCCc1ccccc1 (configuration not stated),-14.6%
2,"c1ccc(CCC2=NOC(Cc3cccc4ccccc34)C2)cc1 (single isomer, unassigned; 52b)",6.5%
3,COC(CC(=O)CCc1ccccc1)Cc1ccc2ccccc2c1 (configuration not stated),12.4%
4,"Oc1ccccc1CCC1=NOC(Cc2ccc(F)cc2)C1 (single isomer, unassigned; 73a)",3.4%
5,CS(C)=C(C(=O)CCc1ccccc1)C(=O)CCc1ccccc1,0.3%
6,O=C(CCc1ccccc1)CC(O)Cc1ccc(F)cc1 (configuration not stated),5.7%
7,"COc1ccccc1CC(=O)CC(Cc1ccc2ccccc2c1)OC (single isomer, unassigned; 66b)",-0.5%
8,"COc1ccc(CC2CC(CCc3ccccc3)=NO2)cc1 (single isomer, unassigned; 50a)",10.6%
9,O=C(Cc1ccccc1)CC(O)c1ccccc1 (configuration not stated),1.6%
10,O=C(CCc1ccccc1)CC(O)Cc1cccc2ccccc12 (configuration not stated),1.7%
11,COc1cc2ccccc2cc1CC(CC(=O)Cc1ccc2ccccc2c1)OC (configuration not stated),2%
12,c1ccc(CCC2CC(Cc3ccccc3)=NO2)cc1 (configuration not stated),1.2%
13,"Oc1ccc(CC2CC(CCc3ccccc3)=NO2)cc1 (single isomer, unassigned; 69b)",42.4%
14,c1ccc(CC2=NOC(c3ccccc3)C2)cc1 (configuration not stated),34.4%
15,"c1ccc(CCCC2=NOC(Cc3ccccc3)C2)cc1 (single isomer, unassigned)",5.1%
16,"Oc1ccc(CC2CC(CCc3ccccc3O)=NO2)cc1 (single isomer, unassigned; 75a)",2.5%
17,"COc1ccccc1CC(=O)CC(Cc1cccc2ccccc12)OC (single isomer, unassigned; 63b)",-0.2%
18,O=C(CCc1ccccc1)CC(=O)CCc1ccccc1,0.3%
